A selection: hits, their analogues and other compounds. The true share with any hit is near 2.3%.
TRPC4 act: TRPC4 (mouse) channel activation; Q9QUQ5; HEK293 TRPC4beta/mu-opioid, Fluo4 calcium fluorescence; hits give high values; hit rate 0.49% among 310,000; B-score at 10 µM;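 active = B-score above 5 SD of library B-scores, and initial fluorescence ratio not above library mean plus 5 SD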;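 note: positive B-score marks a calcium rise read as TRPC4 activation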
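Incubation: 45 min room-temperature Fluo4 loading, 110 s read / System: HEK293 cells stably co-expressing mouse TRPC4beta and mu-opioid receptor / Signal: Fluo4 fluorescence, kinetic / Control set: buffer (low) and maximal DAMGO (high) / Measure: integrated baseline-normalised fluorescence ratio, converted to per-well B score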
TRPC4 block: blocks the mouse TRPC4 cation channel | B-score at 10 µM | Q9QUQ5 | HEK293 TRPC4beta/mu-opioid, DAMGO-evoked Fluo4 calcium flux; hits give low values | hit rate 0.39% among 300,000;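 active = B-score over 3 SD under the library average, no early fluorescence shift, positive overall ratio signal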
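Assay system: HEK293 cells with stable TRPC4beta plus mu-opioid receptor expression; Probe or stimulus: DAMGO in two steps, submaximal then maximal; Dosing: single-point compound dosing; Measured by: Fluo4 calcium-dye fluorescence, kinetic read; Read-out basis: B score from integrated Fluo4 fluorescence ratio.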
Yeast superoxide: caloric restriction mimetics inhibiting age-related superoxide in yeast; superoxide response (% of plate mean), % at 10 µM; S. cerevisiae aged cells, superoxide DHE fluorescence; hits give low values; hit rate 0.18% among 330,000;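 active = superoxide response under a set limit, about three screen SD below normal, cut at about 65% in these data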;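 note: yeast aged for seven days with compound at 30 °C before DHE staining; 100% = average MFI of all compound-treated wells on the plate with controls excluded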
TRPC6 activator: activators of mouse TRPC6 channel | Q61143 | HEK293-TRPC6 membrane potential dye fluorescence; hits give high values | B-score at 10 µM | hit rate 0.13% among 310,000;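 active = B-score of the integrated fluorescence ratio above library mean plus 3 SD, and starting fluorescence ratio within library mean plus 5 SD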;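 note: higher score means more depolarization so channel activation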
Target sequence (Q61143 whole entry, looked up): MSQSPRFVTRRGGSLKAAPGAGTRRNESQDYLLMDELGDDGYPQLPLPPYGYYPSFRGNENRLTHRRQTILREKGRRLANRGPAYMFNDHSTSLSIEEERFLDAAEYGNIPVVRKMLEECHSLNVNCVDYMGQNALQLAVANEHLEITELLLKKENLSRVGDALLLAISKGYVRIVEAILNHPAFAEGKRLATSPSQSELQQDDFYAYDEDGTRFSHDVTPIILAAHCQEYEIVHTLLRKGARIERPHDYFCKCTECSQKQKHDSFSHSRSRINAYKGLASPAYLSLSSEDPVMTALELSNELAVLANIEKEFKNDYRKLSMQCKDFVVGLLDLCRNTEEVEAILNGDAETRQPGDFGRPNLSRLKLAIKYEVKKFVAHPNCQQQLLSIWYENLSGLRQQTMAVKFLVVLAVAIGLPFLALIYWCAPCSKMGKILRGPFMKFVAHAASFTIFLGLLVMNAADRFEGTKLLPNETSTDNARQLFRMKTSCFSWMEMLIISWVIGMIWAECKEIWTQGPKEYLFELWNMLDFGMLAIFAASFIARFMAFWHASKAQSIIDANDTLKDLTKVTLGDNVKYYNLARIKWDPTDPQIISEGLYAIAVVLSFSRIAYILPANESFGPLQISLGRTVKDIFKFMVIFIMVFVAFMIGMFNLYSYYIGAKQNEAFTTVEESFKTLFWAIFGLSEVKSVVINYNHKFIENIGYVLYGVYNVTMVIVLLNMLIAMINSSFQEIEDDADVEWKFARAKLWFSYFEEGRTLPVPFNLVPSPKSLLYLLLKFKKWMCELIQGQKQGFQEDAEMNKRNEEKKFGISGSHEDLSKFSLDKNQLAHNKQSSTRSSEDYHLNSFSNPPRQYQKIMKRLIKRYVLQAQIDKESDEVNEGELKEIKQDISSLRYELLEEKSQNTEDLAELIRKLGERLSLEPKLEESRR
TRPC4 PAM: allosterically enhances the mouse TRPC4 cation channel; Q9QUQ5; HEK293 TRPC4beta/mu-opioid, DAMGO EC20, Fluo-4 Ca2+ flux; hits give high values; B-score at 10 µM; hit rate 0.42% among 310,000; AID 2227;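 active = B-score of calcium response area above 5 SD of library B-scores, with initial fluorescence ratio within 5 SD of library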;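 note: B-score of integrated fluorescence ratio over time as area under calcium response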
TRPC6 inh: blocks the mouse TRPC6 cation channel | Q61143 | HEK293-TRPC6, membrane potential dye, ACh-evoked depolarization; hits give low values | B-score at 10 µM | hit rate 1.1% among 310,000 | AID 2553;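 active = B-score under library mean minus 3 SD, initial fluorescence not abnormally high, positive integrated signal ratio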;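 note: B-score derived from integrated fluorescence ratio over the kinetic read; more negative B-score means stronger inhibition of depolarization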
TRPC4 spec 2: second selectivity test of TRPC6 inhibitors: effect on mouse TRPC4; shares compounds with TRPC6 inh; AID 2776; HEK293 TRPC4/MOR, membrane potential dye fluorescence; channel activated by saturating DAMGO dose; hit rate 42% among 920; inhibition, % at 10 µM;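 active = compounds whose fluorescence signal differed from control wells by over 3 SD, either direction, in both duplicate plates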
TRPC4 spec: mouse TRPC4 off-target activity of TRPC6 inhibitors; HEK293 TRPC4/mu-opioid, membrane potential fluorescence; activity change, negative = inhibition, % at 10 µM; shares compounds with TRPC6 inh; hit rate 61% among 920;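 active = rise or fall in signal beyond 3 SD of buffer-only wells in both replicate plates, either sign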;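 note: integrated kinetic ratio of fluorescence range over baseline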
HEK293 MPD ctr 2-1: second check of TRPC6 inhibitor effects in parental HEK293 cells; shares compounds with TRPC6 inh; parental HEK293 membrane potential dye fluorescence; maximal acetylcholine challenge after compound addition; signal change vs control, % at 10 µM; hit rate 31% among 920;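 active = membrane potential signal moving either way by over 3 SD of the maximum-effect control, in both duplicate plates, meaning non-specific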
HEK293 MPD ctr-1: checks TRPC6 inhibitor effects in parental HEK293 cells; shares compounds with TRPC6 inh; AID 2780; parental HEK293 membrane potential dye fluorescence; membrane potential signal change, % at 10 µM; hit rate 60% among 920;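 active = membrane potential signal shifting up or down by more than 3 SD of buffer-only wells, on both duplicate plates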
HEK293 MPD ctr-2: parental HEK293 nonspecific activity of TRPC6 modulators. shares compounds with TRPC6 inh. membrane potential dye fluorescence. membrane potential signal change, % at 10 µM. hit rate 51% among 2,400. AID 488924;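 active = membrane potential signal moves up or down beyond 5 SD from buffer-only wells, on both duplicate plates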
HEK293 MPD ctr 2-2: second counter-screen for TRPC6 modulators: effect in parental HEK293 cells; shares compounds with TRPC6 inh; membrane potential dye fluorescence; after compound, maximal acetylcholine stimulation; inhibition, % at 10 µM; hit rate 14% among 2,400; AID 488926;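 active = membrane potential signal drops by more than 5 SD from the mean control signal, in both duplicate plates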;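 note: plate controls were acetylcholine ECmax control wells for no effect and buffer only wells for full effect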
TRPC4/MOR mod: tests whether TRPC6 modulators also affect mouse TRPC4. AID 488927. percent change from control (negative = decrease, positive = increase), % at 10 µM. HEK293 TRPC4/mu-opioid, membrane potential fluorescence. shares compounds with TRPC6 inh. hit rate 69% among 2,400;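 active = membrane potential signal moved up or down beyond 5 SD of buffer control wells, in both duplicate plates, actives on both sides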;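 note: plate controls were assay buffer wells for no effect and DAMGO maximal-effect wells for full effect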
TRPC4/MOR inh 2: second selectivity test of TRPC6 modulators against mouse TRPC4; shares compounds with TRPC6 inh; HEK293 TRPC4/mu-opioid, membrane potential dye fluorescence; stimulated with maximal-effect DAMGO; inhibition, % at 10 µM; hit rate 55% among 2,400; AID 488928;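 active = drop in membrane potential signal beyond 5 SD of the control wells in both duplicate plates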;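 note: TRPC4 counter screen for TRPC6 hits run under conditions tuned for TRPC6 not TRPC4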
TRPC6 block conf: mouse TRPC6 inhibitor confirmation | hit rate 43% among 3,300 | inhibition, % at 10 µM | shares compounds with TRPC6 inh | HEK293-TRPC6, membrane potential dye, ACh-evoked depolarization | AID 488960;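 active = fluorescence ratio falls more than 5 SD below the full-stimulation control mean, in both duplicate runs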;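 note: integrated fluorescence ratio of peak minus minimum over baseline after agonist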
TRPC6 act conf: confirmation of mouse TRPC6 activators | shares compounds with TRPC6 inh | HEK293-TRPC6 membrane potential dye fluorescence, FDSS | activation, % at 10 µM | hit rate 11% among 2,800 | AID 488961;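 active = ratio signal rise beyond 5 SD above unstimulated control wells' mean, seen in both duplicate runs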;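 note: plate controls were buffer EC0 wells for no effect and acetylcholine ECmax response for full effect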
The depositor's hits bear a star; i = inactive; · = no result given; + = active, no number.

SMILES	TRPC4 act	TRPC4 block	Yeast superoxide	TRPC6 activator	TRPC4 PAM	TRPC6 inh	HEK293 MPD ctr-2	HEK293 MPD ctr 2-2	TRPC4/MOR mod	TRPC4/MOR inh 2	TRPC6 block conf	TRPC6 act conf	others
Clc1ccc2c(N3CCCC3)ccnc2c1	i	-6*	105.7	i	i	-9.04*	·	·	·	·	64.5%*	i	TRPC4 spec 2=75.5%*;TRPC4 spec=-24.6%*;HEK293 MPD ctr 2-1=37.0%*;HEK293 MPD ctr-1=-478.0%*
Cc1ccc(S(=O)(=O)NC(=O)NCc2ccccc2)cc1	i	i	92.0	i	i	i	·	·	·	·	·	·
Cc1cc(N2CCN(C)CC2)nc2ccc(NC(=S)NCCC(C)C)cc12	i	i	87.4	i	i	-6.22*	-110.5%*	i	-27.0%*	72.0%*	55.5%*	i
O=C(/C=C\c1ccccc1OC(=O)c1ccccc1F)c1cc2ccccc2o1	i	i	92.2	i	i	-7.13*	·	·	·	·	i	i	TRPC4 spec 2=i;TRPC4 spec=i;HEK293 MPD ctr 2-1=i;HEK293 MPD ctr-1=i
NC(=O)C[N+]1(CC#CC(O)(c2ccccc2)c2ccccc2)CCCC1	i	i	108.8	i	i	i	·	·	·	·	·	·
Cc1cc(C)cc(-n2c(C)c3c(C)nnc(C)c3c2C)c1	i	i	100.1	i	i	-7.64*	·	·	·	·	i	i	TRPC4 spec 2=54.5%*;TRPC4 spec=-18.9%*;HEK293 MPD ctr 2-1=i;HEK293 MPD ctr-1=-215.5%*
Cn1c(NCc2ccc(Cl)cc2)nc2ccccc21	i	i	85.7	i	i	i	·	·	·	·	·	·
S=C1N(c2ccccc2)C(c2ccc(Br)cc2)N2CCCN12 (stereo not given)	i	i	109.0	i	i	-9.99*	·	·	·	·	68.4%*	i	TRPC4 spec 2=i;TRPC4 spec=i;HEK293 MPD ctr 2-1=17.5%*;HEK293 MPD ctr-1=i
CCN(CC)CCCN(C(=O)c1cccc(C)c1)c1nc(-c2ccc(OC)cc2)cs1	i	i	99.8	i	i	-6.13*	i	i	-13.5%*	86.5%*	83.0%*	i
COc1ccc(C(=O)N/C(=C\c2cn(C)c3ccccc23)C(=O)OCCN(C)C)cc1	i	i	99.2	i	i	-6.08*	i	i	i	53.0%*	45.0%*	i
NC(=O)CSc1nnc(-c2ccc(O)cc2)n1Cc1ccco1	i	i	88.5	i	i	i	·	·	·	·	·	·
CCN1CNC(=S)N(c2ccccc2OC)C1	i	i	89.2	i	i	i	·	·	·	·	·	·
OCCN1CCN(Cc2cc(Cl)c3cccnc3c2O)CC1	i	i	128.6	i	i	i	·	·	·	·	·	·
O=C(COc1ccc2c3c(c(=O)oc2c1)CCCC3)NC(Cc1ccc(Cl)cc1)C(=O)O (stereo not given)	i	i	106.1	i	i	-6.97*	·	·	·	·	i	i	TRPC4 spec 2=i;TRPC4 spec=4.7%*;HEK293 MPD ctr 2-1=i;HEK293 MPD ctr-1=2.1%*
CN(C)CCCN(C(=O)CCc1ccccc1)c1nc2ccc(Br)cc2s1	i	i	81.5	i	i	i	·	·	·	·	·	·
CS(=O)(=O)c1ccc(Cl)c(NC(=O)COC(=O)c2cccc(S(=O)(=O)N3CCCCC3)c2)c1	i	i	106.8	i	i	-5.69*	i	i	i	i	i	i
CN(C)CCCNC(=O)N1c2ccccc2C=Cc2ccccc21	i	i	113.2	i	i	-5.34*	i	i	i	i	65.5%*	i
CCCCN(CC)CCCNC(=O)c1cc2c(=O)[nH]c3ccccc3c2s1	i	i	94.0	i	i	i	·	·	·	·	·	·
CC1(C)c2[nH]c3ccccc3c2C[C@@H]2C(=O)N(Cc3ccccc3)C(=O)N21	i	i	·	i	i	i	·	·	·	·	·	·
CC(C)(C)c1ccc(S(=O)(=O)N2CCC(CO)(CC3CCCCO3)CC2)cc1 (stereo not given)	i	i	88.5	i	i	-5.82*	i	i	17.0%*	i	i	·
COc1ccc(CN(C)CCc2ccccn2)cc1OC	i	i	98.8	i	i	i	·	·	·	·	·	·
COc1ccc(NC(=O)CSc2nnc(-c3cccnc3)o2)cc1	i	i	123.6	i	i	i	·	·	·	·	·	·
CCOc1ccc(CCNC(=O)C2CCCN(c3nnc(-n4cccc4)s3)C2)cc1OCC (stereo not given)	i	i	94.5	i	i	-5.45*	i	i	i	i	i	i
CCOC(=O)N1CCC(N2CCN(C3CCCC3)C(CCO)C2)CC1 (stereo not given)	i	i	94.9	i	i	-8.15*	·	·	·	·	i	i	TRPC4 spec 2=i;TRPC4 spec=i;HEK293 MPD ctr 2-1=i;HEK293 MPD ctr-1=i
COc1ccc(-c2nc3cc(C)ccn3c2NCC2CCCO2)cc1OC (stereo not given)	i	i	103.4	i	i	-6.91*	-223.0%*	80.5%*	-37.5%*	44.0%*	55.5%*	i

Bioassay records (PubChem)
